Experimental data as given in ChEMBL document CHEMBL4706487, “Antitumor agents 7. Synthesis, antiproliferative activity and molecular modeling of new l-lysine-conjugated pyridophenoxazinones as potent DNA-binding ligands and topoisomerase IIα inhibitors” (Eur J Med Chem, 2020).
Calls of active or inactive are those of the source. The rule behind the calls is not given here.

How the values were obtained:
CCRF-CEM = assay: Antiproliferative activity against human CCRF-CEM cells assessed as cell viability measured after 4 days by MTT assay; assay type: functional, cell-based; conditions: 96 h
How it was run: (§1)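 Leukemia/lymphoma cells (RPMI 1640, 10% FCS) resuspended at 1 × 10⁵ cells/mL with serial drug dilutions and read by MTT after 96 h at 37 °C. Solid-tumor cells (own media, 10% FCS) were seeded at 5 × 10⁴ cells/mL, allowed 16 h to adhere, then dosed and read by MTT 4 days later. IC50 was derived by linear regression of growth as % of untreated controls.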

CCRF-SB = assay: Antiproliferative activity against human CCRF-SB cells assessed as cell viability measured after 4 days by MTT assay; assay type: functional, cell-based; conditions: 96 h; how it was run: as §1
MT4 = assay: Antiproliferative activity against human MT-4 cells assessed as cell viability measured after 4 days by MTT assay; assay type: functional, cell-based; conditions: MT4, 96 h; how it was run: as §1
HT-29 = assay: Antiproliferative activity against human HT-29 cells assessed as cell viability measured after 4 days by MTT assay; assay type: functional, cell-based; conditions: HT-29, 96 h; how it was run: as §1
MCF7 [1] = assay: Antiproliferative activity against human MCF7 cells assessed as cell viability measured after 4 days by MTT assay; assay type: functional, cell-based; conditions: MCF7, 96 h; how it was run: as §1
HeLa = assay: Antiproliferative activity against human HeLa cells assessed as cell viability measured after 4 days by MTT assay; assay type: functional, cell-based; conditions: 96 h
How it was run: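 Solid-tumor cells (own media, 10% FCS) were seeded at 5 × 10⁴ cells/mL, allowed 16 h to adhere, then dosed and read by MTT 4 days later. IC50 was derived by linear regression of growth as % of untreated controls.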

ACHN = assay: Antiproliferative activity against human ACHN cells assessed as cell viability measured after 4 days by MTT assay; assay type: functional, cell-based; conditions: 96 h; how it was run: as §1
SK-MEL-28 = assay: Antiproliferative activity against human SKMEL-28 cells assessed as cell viability measured after 4 days by MTT assay; assay type: functional, cell-based; conditions: SK-MEL-28, 96 h; how it was run: as §1
G-361 = assay: Antiproliferative activity against human G-361 cells assessed as cell viability measured after 4 days by MTT assay; assay type: functional, cell-based; conditions: G-361, 96 h; how it was run: as §1
Calf thymus DNA [2] = assay: Binding affinity to calf thymus DNA assessed as lamda max by UV-vis spectroscopy; assay type: nucleic-acid assay; conditions: Bos taurus
How it was run: (§2)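 ctDNA held at 0.2 mM in phosphate buffer pH 7 and titrated with drug from […]. UV-vis spectra recorded in a 1 cm quartz cuvette. Binding constant was taken by the mole-ratio method from optical density changes at 260 nm, using a double reciprocal plot.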

Calf thymus DNA [3] = assay: Binding affinity to calf thymus DNA assessed as isosbestic point by UV-vis spectroscopy; assay type: nucleic-acid assay; conditions: Bos taurus; how it was run: as §2
Calf thymus DNA [4] = assay: Binding affinity to calf thymus DNA assessed as red shift by UV-vis spectroscopy; assay type: nucleic-acid assay; parameters: unit not given here; conditions: Bos taurus; how it was run: as §2
MCF7 [5] = assay: Induction of DNA damage in human MCF7 cells assessed as increase in gammaH2AX foci at 5 to 10 uM measured after 0.5 to 3 hrs by Western blot analysis; assay type: functional, cell-based; conditions: dose 5-10 µM, time 0.5-3 hrs
How it was run: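 MCF-7 cells were treated for 0.5, 1 and 3 h, washed with ice-cold PBS and lysed in RIPA buffer containing PMSF and protease inhibitors. Lysates run on SDS-PAGE, blotted to PVDF and probed for H2AX, with β-actin as loading control. Detection by HRP secondary antibody and enhanced chemiluminescence.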

DNA [6] = assay: Binding affinity at Escherichia coli pBR322 DNA assessed as unwinding of supercoiled DNA at 10 uM incubated for 10 mins in presence of human topoisomerase 1 by agarose gel based electrophoresis; assay type: nucleic-acid assay
How it was run: (§3)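 Intercalation assay with relaxed pBR322 (300 ng) and 2 units human Topo I in 50 mM Tris-HCl pH 7.5, 2.5 mM MgCl₂, 0.5 mM DTT and 50 µg/mL BSA, run 10 min at 37 °C. Stopped by phenol/chloroform/isoamyl alcohol extraction. Products run on 1.2% agarose in TAE, 2 V/cm for 15 h, then EtBr-stained. EtBr served as control; three independent experiments.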

DNA [7] = assay: Binding affinity at Escherichia coli pBR322 DNA assessed as unwinding of supercoiled DNA at 0.1 uM incubated for 10 mins in presence of human topoisomerase 1 by agarose gel based electrophoresis; assay type: nucleic-acid assay; how it was run: as §3
[8] = target: DNA topoisomerase 2-alpha (Homo sapiens) (UniProt P11388); assay: Inhibition of human topoisomerase 2alpha mediated pBR322 DNA relaxation at 0.7 uM by agarose gel electrophoresis relative to control
DNA topoisomerase 2-alpha (Homo sapiens), sequence (P11388 whole entry): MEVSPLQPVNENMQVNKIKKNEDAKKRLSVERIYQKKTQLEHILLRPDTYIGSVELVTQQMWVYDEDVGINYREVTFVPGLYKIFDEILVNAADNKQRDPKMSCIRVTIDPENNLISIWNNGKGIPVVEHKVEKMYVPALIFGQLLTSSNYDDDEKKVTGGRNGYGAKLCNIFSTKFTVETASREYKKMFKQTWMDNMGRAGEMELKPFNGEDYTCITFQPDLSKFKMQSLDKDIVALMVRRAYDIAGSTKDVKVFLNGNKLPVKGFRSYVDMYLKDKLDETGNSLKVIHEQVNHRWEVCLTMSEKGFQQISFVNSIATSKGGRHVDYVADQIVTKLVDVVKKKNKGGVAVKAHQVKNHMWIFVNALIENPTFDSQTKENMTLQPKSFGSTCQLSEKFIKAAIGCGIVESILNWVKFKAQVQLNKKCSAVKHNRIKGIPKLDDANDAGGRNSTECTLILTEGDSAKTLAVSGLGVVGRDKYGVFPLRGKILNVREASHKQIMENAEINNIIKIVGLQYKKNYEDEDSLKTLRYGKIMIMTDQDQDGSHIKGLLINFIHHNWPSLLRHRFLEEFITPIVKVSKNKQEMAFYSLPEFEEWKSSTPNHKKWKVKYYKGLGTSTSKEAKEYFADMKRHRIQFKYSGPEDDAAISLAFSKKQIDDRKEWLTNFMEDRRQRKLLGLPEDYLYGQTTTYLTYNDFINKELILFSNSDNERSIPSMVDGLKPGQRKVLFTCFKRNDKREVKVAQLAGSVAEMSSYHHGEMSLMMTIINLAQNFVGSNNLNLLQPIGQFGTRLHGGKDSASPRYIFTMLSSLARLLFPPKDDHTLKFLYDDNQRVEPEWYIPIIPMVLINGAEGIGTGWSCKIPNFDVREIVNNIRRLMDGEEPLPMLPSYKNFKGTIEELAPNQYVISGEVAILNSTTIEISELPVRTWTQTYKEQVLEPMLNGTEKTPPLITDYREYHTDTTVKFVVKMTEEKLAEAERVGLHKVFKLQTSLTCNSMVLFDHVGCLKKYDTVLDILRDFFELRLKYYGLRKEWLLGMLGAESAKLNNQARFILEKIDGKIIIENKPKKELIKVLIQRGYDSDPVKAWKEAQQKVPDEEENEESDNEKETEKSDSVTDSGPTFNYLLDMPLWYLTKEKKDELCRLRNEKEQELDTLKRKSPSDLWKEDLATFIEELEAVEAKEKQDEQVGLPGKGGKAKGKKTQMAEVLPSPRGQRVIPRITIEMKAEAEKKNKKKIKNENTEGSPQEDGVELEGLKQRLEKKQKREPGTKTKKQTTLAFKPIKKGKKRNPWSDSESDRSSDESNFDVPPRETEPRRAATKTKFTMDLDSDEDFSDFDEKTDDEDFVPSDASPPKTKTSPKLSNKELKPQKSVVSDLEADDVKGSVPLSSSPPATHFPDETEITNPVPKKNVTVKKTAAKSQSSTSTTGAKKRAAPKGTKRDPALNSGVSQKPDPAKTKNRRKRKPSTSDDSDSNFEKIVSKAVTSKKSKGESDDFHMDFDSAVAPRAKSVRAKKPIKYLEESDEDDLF

[9] = target: DNA topoisomerase 2-alpha (Homo sapiens) (UniProt P11388); assay: Inhibition of human topoisomerase 2alpha mediated pBR322 DNA relaxation at 1.5 uM by agarose gel electrophoresis relative to control
[10] = target: DNA topoisomerase 2-alpha (Homo sapiens) (UniProt P11388); assay: Poison activity at human topo2alpha assessed as induction of accumulation of topo-2/DNA cleavage complex formation at 1 to 5 uM using […] plasmid incubated for 10 mins by agarose gel electrophoresis; conditions: dose 1-5 µM
How it was run: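 Supercoiled pBR322 incubated with purified Topo IIα and drug for 10 min at 30 °C. Stopped with 0.35% SDS plus 0.3 mg/mL proteinase K (final), then 1 h at 56 °C. Products run on 1.2% agarose gels containing EtBr. Linear DNA quantified by gel densitometry; averages of three independent experiments.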

[11] = target: DNA topoisomerase 2-beta (Homo sapiens) (UniProt Q02880); assay: Poison activity at topo2beta (unknown origin) assessed as induction of accumulation of topo-2/DNA cleavage complex formation by agarose gel electrophoresis
DNA topoisomerase 2-beta (Homo sapiens), sequence (Q02880 whole entry): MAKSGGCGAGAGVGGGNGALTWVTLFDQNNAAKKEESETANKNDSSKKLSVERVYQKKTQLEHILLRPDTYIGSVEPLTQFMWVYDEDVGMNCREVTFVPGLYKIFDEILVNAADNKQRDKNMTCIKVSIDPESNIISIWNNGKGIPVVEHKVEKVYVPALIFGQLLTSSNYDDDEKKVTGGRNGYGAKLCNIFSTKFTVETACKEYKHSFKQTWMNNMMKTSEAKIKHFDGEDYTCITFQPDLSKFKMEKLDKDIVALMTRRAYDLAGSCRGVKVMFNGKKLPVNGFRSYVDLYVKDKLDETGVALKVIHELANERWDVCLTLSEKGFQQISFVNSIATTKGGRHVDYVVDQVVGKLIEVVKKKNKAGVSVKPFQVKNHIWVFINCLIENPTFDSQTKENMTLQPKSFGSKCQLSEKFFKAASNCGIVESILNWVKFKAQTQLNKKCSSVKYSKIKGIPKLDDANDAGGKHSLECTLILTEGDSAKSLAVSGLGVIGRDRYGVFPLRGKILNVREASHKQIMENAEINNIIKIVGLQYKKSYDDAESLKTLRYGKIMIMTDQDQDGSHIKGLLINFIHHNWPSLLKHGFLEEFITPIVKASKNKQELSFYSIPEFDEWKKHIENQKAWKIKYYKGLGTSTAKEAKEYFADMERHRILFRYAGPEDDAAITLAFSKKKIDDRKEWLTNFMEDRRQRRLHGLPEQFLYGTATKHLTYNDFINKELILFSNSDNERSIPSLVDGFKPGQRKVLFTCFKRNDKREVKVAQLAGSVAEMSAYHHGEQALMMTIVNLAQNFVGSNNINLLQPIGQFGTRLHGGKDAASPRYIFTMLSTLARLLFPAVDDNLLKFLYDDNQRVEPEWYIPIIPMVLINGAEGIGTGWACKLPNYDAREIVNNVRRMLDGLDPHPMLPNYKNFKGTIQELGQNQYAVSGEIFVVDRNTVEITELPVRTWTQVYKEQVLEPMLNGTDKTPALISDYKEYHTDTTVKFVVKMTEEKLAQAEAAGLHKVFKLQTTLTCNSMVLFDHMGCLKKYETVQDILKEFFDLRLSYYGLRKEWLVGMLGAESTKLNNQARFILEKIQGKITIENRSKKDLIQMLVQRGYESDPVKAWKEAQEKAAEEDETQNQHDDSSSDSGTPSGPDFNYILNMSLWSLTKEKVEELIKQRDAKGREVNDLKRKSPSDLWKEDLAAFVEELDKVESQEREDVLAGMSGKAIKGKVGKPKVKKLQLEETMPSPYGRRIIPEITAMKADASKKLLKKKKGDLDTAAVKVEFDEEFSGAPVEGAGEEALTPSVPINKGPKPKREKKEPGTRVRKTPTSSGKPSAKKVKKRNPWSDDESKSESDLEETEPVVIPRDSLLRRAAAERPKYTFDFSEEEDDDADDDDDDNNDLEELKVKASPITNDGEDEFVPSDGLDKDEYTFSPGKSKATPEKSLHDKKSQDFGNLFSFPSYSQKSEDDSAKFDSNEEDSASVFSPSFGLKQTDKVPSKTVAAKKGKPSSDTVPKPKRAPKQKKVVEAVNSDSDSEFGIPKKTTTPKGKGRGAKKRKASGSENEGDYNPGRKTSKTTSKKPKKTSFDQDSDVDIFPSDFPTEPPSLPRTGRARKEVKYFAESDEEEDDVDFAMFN

MCF7 [12] = assay: Induction of DNA damage in human MCF7 cells assessed as increase tail length at 1 to 10 uM after 24 hrs by comet assay; assay type: functional, cell-based; conditions: dose 1-10 µM
How it was run: (§4)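 About 1 × 10⁵ MCF-7 cells seeded; after 24 h, drug added for 24 h, with 10 µM VP-16 as positive control. Alkaline comet assay: lysis 1 h at 4 °C at pH 10, unwinding at pH 13, then electrophoresis at 30 V for 15 min. Slides neutralized, PI-stained and imaged by fluorescence microscopy at 10×. Tail lengths were taken from randomly selected cells.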

MCF7 [13] = assay: Induction of DNA damage in human MCF7 cells assessed as increase tail length at 10 uM after 24 hrs by comet assay (reference value: 8%); assay type: functional; how it was run: as §4
MCF7 [14] = assay: Induction of cell cycle arrest in human MCF7 cells assessed as accumulation of cells at G0/G1 phase at 0.1 uM after 12 hrs by flow cytometry (reference value: 51.7%); assay type: functional
How it was run: (§5)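 MCF-7 cells exposed continuously to vehicle or 0.1 µM drug for 12, 24 and 48 h. Cell cycle distribution was assessed by flow cytometry.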

MCF7 [15] = assay: Induction of cell cycle arrest in human MCF7 cells assessed as accumulation of cells at S phase at 0.1 uM after 12 hrs by flow cytometry (reference value: 31.3%); assay type: functional; how it was run: as §5
MCF7 [16] = assay: Induction of cell cycle arrest in human MCF7 cells assessed as accumulation of cells at G2/M phase at 0.1 uM after 12 hrs by flow cytometry (reference value: 17%); assay type: functional; how it was run: as §5
MCF7 [17] = assay: Induction of cell cycle arrest in human MCF7 cells assessed as accumulation of cells at G0/G1 phase at 0.1 uM after 24 hrs by flow cytometry (reference value: 51.7%); assay type: functional; how it was run: as §5
MCF7 [18] = assay: Induction of cell cycle arrest in human MCF7 cells assessed as accumulation of cells at S phase at 0.1 uM after 24 hrs by flow cytometry (reference value: 31.3%); assay type: functional; how it was run: as §5
MCF7 [19] = assay: Induction of cell cycle arrest in human MCF7 cells assessed as accumulation of cells at G2/M phase at 0.1 uM after 24 hrs by flow cytometry (reference value: 17%); assay type: functional; how it was run: as §5
MCF7 [20] = assay: Induction of cell cycle arrest in human MCF7 cells assessed as accumulation of cells at G0/G1 phase at 0.1 uM after 48 hrs by flow cytometry (reference value: 51.7%); assay type: functional; how it was run: as §5
MCF7 [21] = assay: Induction of cell cycle arrest in human MCF7 cells assessed as accumulation of cells at S phase at 0.1 uM after 48 hrs by flow cytometry (reference value: 31.3%); assay type: functional; how it was run: as §5
MCF7 [22] = assay: Induction of cell cycle arrest in human MCF7 cells assessed as accumulation of cells at G2/M phase at 0.1 uM after 48 hrs by flow cytometry (reference value: 17%); assay type: functional; how it was run: as §5
Calf thymus DNA [23] = assay: Binding affinity to calf thymus DNA assessed as hypochromism by UV-vis spectroscopy; conditions: Bos taurus

`N[C@@H](CCCCNC(=O)c1ccc2nc3c4cccnc4c(=O)cc-3oc2c1)C(=O)O` was tested, and the IC50 (CCRF-CEM) was 3 nM, the IC50 (CCRF-SB) was 5 nM and the IC50 (MT4) was 6 nM. It also gave an IC50 (HT-29) of 4 nM, an IC50 (MCF7 [1]) of 3 nM and an IC50 (HeLa) of 5 nM. It also gave an IC50 (ACHN) of 5 nM, an IC50 (SK-MEL-28) of 2 nM and an IC50 (G-361) of 6 nM. It also gave an Activity (Calf thymus DNA [2]) of 443, an Activity (Calf thymus DNA [3]) of 340 nm and an Activity (Calf thymus DNA [4]) of 448. For the same molecule, the Activity (MCF7 [5]) was “Active”, the Activity (DNA [6]) was “Active” and the Activity (DNA [7]) was “Active”. The inhibition [8] was 50%, the inhibition [9] was 100% and the Activity [10] was “Active”. For the same molecule, the Activity [11] was “inactive”, the Activity (MCF7 [12]) was “Active” and the Activity (MCF7 [13]) was 50%. For the same molecule, the Activity (MCF7 [14]) was 51.71%, the Activity (MCF7 [15]) was 30.5% and the Activity (MCF7 [16]) was 17.8%. It also gave an Activity (MCF7 [17]) of 48%, an Activity (MCF7 [18]) of 26% and an Activity (MCF7 [19]) of 26%. It also gave an Activity (MCF7 [20]) of 42.5%, an Activity (MCF7 [21]) of 8.73% and an Activity (MCF7 [22]) of 48.77%. It also gave an Activity (Calf thymus DNA [23]) of 58%.
